Columns and labels:
[1] = target: T1, Diacylglycerol lipase-alpha (Mus musculus) (UniProt Q6WQJ1); experiment: Inhibition of MB064 labelling of DAGLalpha in mouse brain homogenates at 10 uM pretreated for 30 mins followed by MB064 addition and measured after 20 mins by activity based protein profiling assay relative to control; assay type: tissue-based
T1 sequence (whole entry): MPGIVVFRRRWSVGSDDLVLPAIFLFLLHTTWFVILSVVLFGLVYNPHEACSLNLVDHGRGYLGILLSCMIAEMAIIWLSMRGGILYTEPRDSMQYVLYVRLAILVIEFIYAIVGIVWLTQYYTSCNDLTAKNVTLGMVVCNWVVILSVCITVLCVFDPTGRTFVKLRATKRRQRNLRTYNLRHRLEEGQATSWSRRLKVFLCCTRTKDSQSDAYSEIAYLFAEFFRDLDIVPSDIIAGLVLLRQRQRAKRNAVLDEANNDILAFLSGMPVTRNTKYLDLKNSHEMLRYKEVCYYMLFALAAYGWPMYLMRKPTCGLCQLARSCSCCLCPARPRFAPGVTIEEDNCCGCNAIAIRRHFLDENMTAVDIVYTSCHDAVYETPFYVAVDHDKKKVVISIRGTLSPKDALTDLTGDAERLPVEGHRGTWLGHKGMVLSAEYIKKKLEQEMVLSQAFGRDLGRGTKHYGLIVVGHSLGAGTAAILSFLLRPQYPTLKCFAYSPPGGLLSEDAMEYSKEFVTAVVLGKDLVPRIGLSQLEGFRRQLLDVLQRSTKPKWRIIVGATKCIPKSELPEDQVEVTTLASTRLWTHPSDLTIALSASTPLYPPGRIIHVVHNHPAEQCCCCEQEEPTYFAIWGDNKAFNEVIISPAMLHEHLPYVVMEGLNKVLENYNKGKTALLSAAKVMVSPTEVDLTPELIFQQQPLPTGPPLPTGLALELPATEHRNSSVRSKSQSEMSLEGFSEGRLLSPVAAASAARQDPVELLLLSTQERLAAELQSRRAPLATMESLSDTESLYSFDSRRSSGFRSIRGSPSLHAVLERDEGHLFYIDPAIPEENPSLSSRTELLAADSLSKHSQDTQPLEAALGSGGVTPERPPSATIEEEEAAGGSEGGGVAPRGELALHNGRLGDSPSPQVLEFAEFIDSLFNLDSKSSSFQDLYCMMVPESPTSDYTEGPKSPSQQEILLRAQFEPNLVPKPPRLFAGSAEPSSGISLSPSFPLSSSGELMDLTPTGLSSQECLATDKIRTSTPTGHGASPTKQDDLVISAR
How it was run: (§1)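 Mouse brain membrane proteome preincubated 30 min with inhibitor (10 μM), then labelled with MB064 probe (0.25 μM, 20 min). Readout by gel-based competitive ABPP. Band intensities corrected for protein loading per lane from Coomassie staining. Means ± SEM, n = 3.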

[2] = target: T2, Diacylglycerol lipase-alpha (Homo sapiens, UniProt Q9Y4D2); experiment: Inhibition of recombinant human DAGLalpha expressed in HEK293 cells using PNP-butyrate as substrate pretreated for 20 to 30 mins followed by substrate addition measured every 60 secs for 20 mins by colorimetric method; assay type: cell-based
T2 sequence (Q9Y4D2 whole entry): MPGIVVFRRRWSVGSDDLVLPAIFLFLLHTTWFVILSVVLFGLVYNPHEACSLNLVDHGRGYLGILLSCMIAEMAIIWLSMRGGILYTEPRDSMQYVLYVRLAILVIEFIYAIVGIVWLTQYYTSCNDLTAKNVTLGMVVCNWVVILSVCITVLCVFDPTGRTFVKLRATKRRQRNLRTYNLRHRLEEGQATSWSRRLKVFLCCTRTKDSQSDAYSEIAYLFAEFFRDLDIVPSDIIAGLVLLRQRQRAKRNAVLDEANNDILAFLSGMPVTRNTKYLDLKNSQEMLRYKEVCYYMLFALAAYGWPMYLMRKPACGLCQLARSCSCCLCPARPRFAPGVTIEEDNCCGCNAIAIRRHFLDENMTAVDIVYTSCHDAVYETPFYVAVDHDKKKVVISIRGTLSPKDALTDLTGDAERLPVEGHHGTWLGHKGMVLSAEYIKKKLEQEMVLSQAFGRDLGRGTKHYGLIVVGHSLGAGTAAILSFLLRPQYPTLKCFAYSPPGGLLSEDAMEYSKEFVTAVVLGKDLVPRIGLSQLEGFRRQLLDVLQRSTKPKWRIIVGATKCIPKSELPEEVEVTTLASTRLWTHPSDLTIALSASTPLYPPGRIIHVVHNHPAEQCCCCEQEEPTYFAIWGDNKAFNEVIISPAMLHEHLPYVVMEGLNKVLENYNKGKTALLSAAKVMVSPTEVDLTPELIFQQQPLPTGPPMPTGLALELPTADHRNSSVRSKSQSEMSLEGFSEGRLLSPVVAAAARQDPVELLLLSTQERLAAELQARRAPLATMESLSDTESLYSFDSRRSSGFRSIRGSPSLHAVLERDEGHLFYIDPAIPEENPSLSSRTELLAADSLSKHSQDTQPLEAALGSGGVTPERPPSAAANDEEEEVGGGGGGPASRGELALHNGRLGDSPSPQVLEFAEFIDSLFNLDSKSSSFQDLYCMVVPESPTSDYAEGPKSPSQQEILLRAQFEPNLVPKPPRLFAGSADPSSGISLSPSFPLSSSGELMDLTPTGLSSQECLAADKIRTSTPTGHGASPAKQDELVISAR
How it was run: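 Membrane fraction from HEK293T cells transiently transfected with human DAGLα (PEI transfection, harvested at 72 h). Membranes used at 0.05 μg μL-1 final protein in 50 mM HEPES pH 7.2. Colorimetric readout of para-nitrophenylbutyrate hydrolysis. pIC50 ± SEM.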

[3] = target: T3, Monoacylglycerol lipase ABHD6 (Mus musculus) (UniProt Q8R2Y0); experiment: Inhibition of MB064 labelling of ABHD6 in mouse brain homogenates at 10 uM pretreated for 30 mins followed by MB064 addition and measured after 20 mins by activity based protein profiling assay relative to control; assay type: tissue-based; how it was run: as §1
T3 sequence (whole entry): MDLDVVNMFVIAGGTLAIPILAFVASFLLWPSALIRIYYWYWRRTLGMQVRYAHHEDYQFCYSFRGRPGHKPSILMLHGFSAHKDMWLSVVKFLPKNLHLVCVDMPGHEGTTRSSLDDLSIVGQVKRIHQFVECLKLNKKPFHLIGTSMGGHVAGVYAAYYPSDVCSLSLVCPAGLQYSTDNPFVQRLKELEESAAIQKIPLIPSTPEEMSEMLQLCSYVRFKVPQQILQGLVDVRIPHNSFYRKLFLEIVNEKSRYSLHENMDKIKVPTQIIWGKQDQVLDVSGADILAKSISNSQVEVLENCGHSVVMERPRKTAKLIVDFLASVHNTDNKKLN

[4] = target: T4, Monoacylglycerol lipase ABHD6 (Homo sapiens, UniProt Q9BV23); experiment: Inhibition of recombinant human ABHD6 expressed in HEK293 cells by AmplifuTM red dye based fluorescence assay; assay type: cell-based
T4 sequence (Q9BV23 whole entry): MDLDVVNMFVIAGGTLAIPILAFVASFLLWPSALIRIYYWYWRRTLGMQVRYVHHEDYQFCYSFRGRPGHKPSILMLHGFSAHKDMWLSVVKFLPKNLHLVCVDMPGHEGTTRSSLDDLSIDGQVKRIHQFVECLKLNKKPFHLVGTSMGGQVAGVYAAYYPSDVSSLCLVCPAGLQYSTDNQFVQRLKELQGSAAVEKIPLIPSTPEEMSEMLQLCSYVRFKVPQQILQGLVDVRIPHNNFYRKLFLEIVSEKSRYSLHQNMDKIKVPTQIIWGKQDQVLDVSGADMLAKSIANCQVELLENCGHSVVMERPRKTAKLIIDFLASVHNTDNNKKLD
How it was run: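 Membranes from transiently transfected HEK293T cells expressing human ABHD6, 40 μg mL-1 final protein. Real-time coupled fluorescence assay with natural substrate 2-AG (25 μM). Glycerol released is detected via glycerol kinase, glycerol-3-phosphate oxidase and HRP (0.2 U mL-1 each), 0.125 mM ATP and 10 μM Amplifu Red. Assay contains 5% DMSO and 0.5% acetonitrile. pIC50 ± SEM.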

inhibition [1] [%] | IC50 [2] [nM] | inhibition [3] [%] | IC50 [4] [nM] | SMILES
-3 | > 10000 | -3 | > 10000 | O=C(N1CCC=C[C@@H]1COCc1ccccc1)n1ccc(-c2ccc(Br)cc2)n1
87 | 25.1 | 95 | 5.01 | O=C(N1C[C@H](O)C=C[C@@H]1COCc1ccccc1)n1cc(-c2ccc(-c3ccccc3)cc2)nn1
 | > 10000 | -3 | > 10000 | O=C(N1CCC=C[C@@H]1COCc1ccccc1)n1ccc(-c2ccc(-c3ccccc3)cc2)n1
5 | > 10000 | 50 | 316 | O=C(N1C[C@H](O)C=C[C@H]1COCc1ccccc1)n1cc(-c2ccc(-c3ccccc3)cc2)nn1
18 | > 10000 | 83 | 251 | O=C(N1CC=C[C@@H](O)[C@H]1COCc1ccccc1)n1cc(-c2ccc(-c3ccccc3)cc2)nn1
92 | 15.8 | 96 | 3.16 | O=C(N1C[C@H](O)C=C[C@@H]1Cc1ccccc1)n1cc(-c2ccc(-c3ccccc3)cc2)nn1
-9 | > 10000 |  | > 10000 | O=C(N1CCC=C[C@@H]1COCc1ccccc1)n1cnc(-c2ccc(Br)cc2)c1
30 | 1260 | 84 | 100 | O=C(N1CCC=C[C@H]1COCc1ccccc1)n1cc(-c2ccc(-c3ccccc3)cc2)nn1
 | > 10000 |  | > 10000 | O=C(Oc1ccc([N+](=O)[O-])cc1)N1CCC=C[C@@H]1COCc1ccccc1
6 | > 10000 | 18 | 794 | O=C(N1CC=C[C@@H](O)[C@@H]1COCc1ccccc1)n1cc(-c2ccc(-c3ccccc3)cc2)nn1
 | > 10000 |  | > 10000 | O=C(N1CCC=C[C@@H]1COCc1ccccc1)n1cnc(-c2ccc(-c3ccccc3)cc2)c1

SMILES | inhibition [1] [%] | IC50 [2] [nM] | inhibition [3] [%] | IC50 [4] [nM]
O=C(N1CCC=C[C@@H]1COCc1ccccc1)n1cnc(-c2ccc(-c3ccccc3)cc2)n1 | 0 | > 10000 |  | > 10000
O=C(N1CCCC[C@@H]1Cc1ccccc1)n1cc(-c2ccc(-c3ccccc3)cc2)nn1 | 99 |  | 95 | 
O=C(N1CCC=C[C@H]1Cc1ccccc1)n1cc(-c2ccc(-c3ccccc3)cc2)nn1 | 83 | 79.4 | 90 | 25.1
O=C(N1CCC=C[C@@H]1Cc1ccccc1)n1cc(-c2ccc(-c3ccccc3)cc2)nn1 | 99 | 0.794 | 96 | 2.51

Reference: ChEMBL document CHEMBL4261499, “Chiral disubstituted piperidinyl ureas: a class of dual diacylglycerol lipase-α and ABHD6 inhibitors” (Medchemcomm, 2017)
